Data as given in BindingDB's records for doi:10.1021/jm00109a027 (University of Minnesota, 1991).
pKi: −log10 of the molar value.

Key:
Mu-type opioid receptor = Mu-type opioid receptor (Cavia porcellus, UniProt P97266); experiment: Compound was evaluated for the binding affinity to Opioid receptor mu using [3H]DAMGO as radioligand in guinea pig brain membrane
[1] = target: Kappa-type opioid receptor (Cavia porcellus, UniProt P41144); experiment: Compound was evaluated for the binding affinity to opioid receptor kappa using [3H]-EK as radioligand in guinea pig brain membrane
Chain of Kappa-type opioid receptor (P41144 whole entry): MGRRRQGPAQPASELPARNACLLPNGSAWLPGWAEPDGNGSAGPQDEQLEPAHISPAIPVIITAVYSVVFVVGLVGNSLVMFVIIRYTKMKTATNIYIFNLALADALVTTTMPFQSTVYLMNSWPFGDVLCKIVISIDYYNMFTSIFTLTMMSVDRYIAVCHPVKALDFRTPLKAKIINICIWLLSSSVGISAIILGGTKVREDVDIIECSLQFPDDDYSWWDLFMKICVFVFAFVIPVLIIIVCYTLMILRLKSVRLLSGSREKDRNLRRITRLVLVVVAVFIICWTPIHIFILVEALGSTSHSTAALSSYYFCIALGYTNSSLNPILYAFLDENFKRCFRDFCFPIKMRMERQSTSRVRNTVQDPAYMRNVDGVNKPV
Procedure, shortened: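 Radioligand displacement in guinea pig brain membranes, modified from an earlier published method. [3H]EK was used with 1 μM DAMGO present to block μ sites.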

[2] = Compound was evaluated for the binding affinity to opioid receptor delta

Chain of Mu-type opioid receptor (P97266 whole entry): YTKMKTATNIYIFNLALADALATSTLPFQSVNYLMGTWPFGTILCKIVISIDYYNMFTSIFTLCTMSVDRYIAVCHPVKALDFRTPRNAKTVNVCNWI

Oc1ccc2c3c1O[C@H]1c4oc5ccccc5c4C[C@@]4(O)[C@@H](C2)N(CC2CC2)CC[C@]314 [CAS_111555-58-9]
pKi (Mu-type opioid receptor): 7.73
pKi [1]: 6.81

Oc1ccc2c3c1O[C@H]1c4nc5ccccc5nc4C[C@@]4(O)[C@@H](C2)N(CC2CC2)CC[C@]314
pKi (Mu-type opioid receptor): 8.14
pKi [1]: 6.72

Oc1ccc2c3c1O[C@H]1C(c4ccccc4)=CC[C@@]4(O)[C@@H](C2)N(CC2CC2)CC[C@]314
pKi (Mu-type opioid receptor): 11.30
pKi [1]: 11.00

Cn1c2c(c3c1[C@@H]1Oc4c(O)ccc5c4[C@@]14CCN(CC1CC1)[C@H](C5)[C@]4(O)C3)CCCC2
pKi (Mu-type opioid receptor): 7.77
pKi [1]: 6.69

Oc1ccc2c3c1O[C@H]1C(c4c[nH]c5ccccc45)=CC[C@@]4(O)C(C2)N(CC2CC2)CC[C@]314 [4-cyclopropylmethyl-14-(1H-3-indolyl)-(1S,13S,17S)-12-oxa-4-azapentacyclo[9.6.1.01,13.05,17.07,18]octadeca-7(18),8,10,14-tetraene-10,17-diol]
pKi [2]: 9.00
